Experimental data from ChEMBL document CHEMBL4190362, “Synthesis, biological evaluation and quantitative structure-active relationships of 1,3-thiazolidin-4-one derivatives. A promising chemical scaffold endowed with high antifungal potency and low cytotoxicity” (Eur J Med Chem, 2017).

Key:
Assay type in all cases: functional
[1] = test system: Escherichia coli; experiment: Antibacterial activity against Escherichia coli assessed as inhibition of microbial growth incubated for 18 to 22 hrs by broth microdilution method
Procedure, shortened: (§1)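 Broth microdilution in Mueller-Hinton II broth following NCCLS recommendations; compounds dissolved in DMSO.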

[2] = test system: Candida parapsilosis; experiment: Antifungal activity against Candida parapsilosis clinical isolates assessed as inhibition of microbial growth incubated for 24 hrs by broth microdilution method; details: Lodderomyces parapsilosis
Procedure, shortened: (§2)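 Twenty-two clinical Candida isolates (8 C. albicans, 4 C. glabrata, 3 C. tropicalis, 3 C. krusei, 2 C. parapsilosis, 2 C. sake) were identified by colony morphology and biochemistry and subcultured at 35 °C for purity. Compounds were dissolved in DMSO and tested by broth microdilution in Sabouraud dextrose broth per NCCLS/CLSI/EUCAST guidance. Values are geometric mean MIC per species (µg/mL).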

[3] = test system: Staphylococcus warneri; experiment: Antibacterial activity against Staphylococcus warneri assessed as inhibition of microbial growth incubated for 18 to 22 hrs by broth microdilution method; procedure, shortened: as §1
[4] = test system: [Candida] sake; experiment: Antifungal activity against Candida sake clinical isolates assessed as inhibition of microbial growth incubated for 24 hrs by broth microdilution method; details: Fermentozyma sake; procedure, shortened: as §2
[5] = test system: Staphylococcus aureus; experiment: Antibacterial activity against Staphylococcus aureus assessed as inhibition of microbial growth incubated for 18 to 22 hrs by broth microdilution method; procedure, shortened: as §1
[6] = test system: Klebsiella oxytoca; experiment: Antibacterial activity against Klebsiella oxytoca assessed as inhibition of microbial growth incubated for 18 to 22 hrs by broth microdilution method; procedure, shortened: as §1
[7] = test system: Enterobacter; experiment: Antibacterial activity against Enterobacter spp. assessed as inhibition of microbial growth incubated for 18 to 22 hrs by broth microdilution method; procedure, shortened: as §1
[8] = test system: Pichia kudriavzevii; experiment: Antifungal activity against Candida krusei clinical isolates assessed as inhibition of microbial growth incubated for 24 hrs by broth microdilution method; procedure, shortened: as §2
[9] = test system: Nakaseomyces glabratus; experiment: Antifungal activity against Candida glabrata clinical isolates assessed as inhibition of microbial growth incubated for 24 hrs by broth microdilution method; procedure, shortened: as §2
[10] = test system: Candida albicans; experiment: Antifungal activity against Candida albicans clinical isolates assessed as inhibition of microbial growth incubated for 24 hrs by broth microdilution method; procedure, shortened: as §2
[11] = test system: Candida tropicalis; experiment: Antifungal activity against Candida tropicalis clinical isolates assessed as inhibition of microbial growth incubated for 24 hrs by broth microdilution method; procedure, shortened: as §2
[12] = test system: Enterococcus faecalis; experiment: Antibacterial activity against Streptococcus faecalis assessed as inhibition of microbial growth incubated for 18 to 22 hrs by broth microdilution method; procedure, shortened: as §1
[13] = test system: Proteus mirabilis; experiment: Antibacterial activity against Proteus mirabilis assessed as inhibition of microbial growth incubated for 18 to 22 hrs by broth microdilution method; procedure, shortened: as §1

Row | SMILES | MIC [1] | MIC [2] | MIC [3] | MIC [4] | MIC [5] | MIC [6] | MIC [7] | MIC [8] | MIC [9] | MIC [10] | MIC [11] | MIC [12] | MIC [13]
1 | C=CCC/C(C)=N\N=C1\SCC(=O)N1Cc1ccccc1 | ≥ 256 µg/mL | 8 µg/mL | ≥ 256 µg/mL | 8 µg/mL | ≥ 256 µg/mL | ≥ 256 µg/mL | ≥ 256 µg/mL | 8 µg/mL | 2 µg/mL | 8 µg/mL | 8 µg/mL | ≥ 256 µg/mL | ≥ 256 µg/mL
2 | C/C(=N/N=C1/SCC(=O)N1Cc1ccccc1)C1CC1 | ≥ 256 µg/mL | 2 µg/mL | ≥ 256 µg/mL | 2 µg/mL | ≥ 256 µg/mL | ≥ 256 µg/mL | ≥ 256 µg/mL | 2 µg/mL | 4 µg/mL | 2 µg/mL | 2 µg/mL | ≥ 256 µg/mL | ≥ 256 µg/mL
3 | CCC/C(CC)=N\N=C1\SCC(=O)N1Cc1ccccc1 | ≥ 256 µg/mL | 8 µg/mL | ≥ 256 µg/mL | 8 µg/mL | ≥ 256 µg/mL | ≥ 256 µg/mL | ≥ 256 µg/mL | 4 µg/mL | 4 µg/mL | 4 µg/mL | 4 µg/mL | ≥ 256 µg/mL | ≥ 256 µg/mL
4 | CC1CCC/C1=N/N=C1/SCC(=O)N1Cc1ccccc1 (stereo not drawn) | ≥ 256 µg/mL | 4 µg/mL | ≥ 256 µg/mL | 4 µg/mL | ≥ 256 µg/mL | ≥ 256 µg/mL | ≥ 256 µg/mL | 4 µg/mL | 8 µg/mL | 8 µg/mL | 8 µg/mL | ≥ 256 µg/mL | ≥ 256 µg/mL
5 | CC1CCC(=N/N=C2/SCC(=O)N2Cc2ccccc2)CC1 (stereo not drawn) | ≥ 256 µg/mL | 16 µg/mL | ≥ 256 µg/mL | 16 µg/mL | ≥ 256 µg/mL | ≥ 256 µg/mL | ≥ 256 µg/mL | 16 µg/mL | 8 µg/mL | 8 µg/mL | 16 µg/mL | ≥ 256 µg/mL | ≥ 256 µg/mL
6 | C/C(CC(C)C)=N/N=C1/SCC(=O)N1Cc1ccccc1 | ≥ 256 µg/mL | 16 µg/mL | ≥ 256 µg/mL | 16 µg/mL | ≥ 256 µg/mL | ≥ 256 µg/mL | ≥ 256 µg/mL | 16 µg/mL | 8 µg/mL | 8 µg/mL | 16 µg/mL | ≥ 256 µg/mL | ≥ 256 µg/mL
7 | CC1CCCC/C1=N/N=C1/SCC(=O)N1Cc1ccccc1 (stereo not drawn) | ≥ 256 µg/mL | 4 µg/mL | ≥ 256 µg/mL | 16 µg/mL | ≥ 256 µg/mL | ≥ 256 µg/mL | ≥ 256 µg/mL | 16 µg/mL | 2 µg/mL | 16 µg/mL | 32 µg/mL | ≥ 256 µg/mL | ≥ 256 µg/mL
8 | CCCC/C(CC)=N\N=C1\SCC(=O)N1Cc1ccccc1 | ≥ 256 µg/mL | 8 µg/mL | ≥ 256 µg/mL | 4 µg/mL | ≥ 256 µg/mL | ≥ 256 µg/mL | ≥ 256 µg/mL | 4 µg/mL | 32 µg/mL | 128 µg/mL | 16 µg/mL | ≥ 256 µg/mL | ≥ 256 µg/mL
9 | CCCCCC/C(C)=N\N=C1\SCC(=O)N1Cc1ccccc1 | ≥ 256 µg/mL | 16 µg/mL | ≥ 256 µg/mL | 16 µg/mL | ≥ 256 µg/mL | ≥ 256 µg/mL | ≥ 256 µg/mL | 16 µg/mL | 8 µg/mL | 8 µg/mL | 16 µg/mL | ≥ 256 µg/mL | ≥ 256 µg/mL
10 | CCCCC/C(C)=N\N=C1\SCC(=O)N1Cc1ccccc1 | ≥ 256 µg/mL | 16 µg/mL | ≥ 256 µg/mL | 16 µg/mL | ≥ 256 µg/mL | ≥ 256 µg/mL | ≥ 256 µg/mL | 16 µg/mL | 8 µg/mL | 8 µg/mL | 16 µg/mL | ≥ 256 µg/mL | ≥ 256 µg/mL
11 | O=C1CS/C(=N/N=C2CCCC2)N1Cc1ccccc1 | ≥ 256 µg/mL | 16 µg/mL | ≥ 256 µg/mL | 16 µg/mL | ≥ 256 µg/mL | ≥ 256 µg/mL | ≥ 256 µg/mL | 16 µg/mL | 8 µg/mL | 8 µg/mL | 16 µg/mL | ≥ 256 µg/mL | ≥ 256 µg/mL
12 | CC(C)=C/C(C)=N\N=C1\SCC(=O)N1Cc1ccccc1 | ≥ 256 µg/mL | 8 µg/mL | ≥ 256 µg/mL | 8 µg/mL | ≥ 256 µg/mL | ≥ 256 µg/mL | ≥ 256 µg/mL | 8 µg/mL | 2 µg/mL | 128 µg/mL | 128 µg/mL | ≥ 256 µg/mL | ≥ 256 µg/mL
13 | CCCC/C(C)=N\N=C1\SCC(=O)N1Cc1ccccc1 | ≥ 256 µg/mL | 2 µg/mL | ≥ 256 µg/mL | 4 µg/mL | ≥ 256 µg/mL | ≥ 256 µg/mL | ≥ 256 µg/mL | 2 µg/mL | 2 µg/mL | 2 µg/mL | 2 µg/mL | ≥ 256 µg/mL | ≥ 256 µg/mL
14 | O=C1CS/C(=N/N=C2CCCCCC2)N1Cc1ccccc1 | ≥ 256 µg/mL | 256 µg/mL | ≥ 256 µg/mL | 256 µg/mL | ≥ 256 µg/mL | ≥ 256 µg/mL | ≥ 256 µg/mL | 256 µg/mL | 256 µg/mL | 256 µg/mL | 256 µg/mL | ≥ 256 µg/mL | ≥ 256 µg/mL
15 | CC1CC/C(=N/N=C2/SCC(=O)N2Cc2ccccc2)C1 (stereo not drawn) | ≥ 256 µg/mL | 256 µg/mL | ≥ 256 µg/mL | 256 µg/mL | ≥ 256 µg/mL | ≥ 256 µg/mL | ≥ 256 µg/mL | 256 µg/mL | 256 µg/mL | 256 µg/mL | 256 µg/mL | ≥ 256 µg/mL | ≥ 256 µg/mL
16 | CC1CCC/C(=N/N=C2/SCC(=O)N2Cc2ccccc2)C1 (stereo not drawn) | ≥ 256 µg/mL | 4 µg/mL | ≥ 256 µg/mL | 4 µg/mL | ≥ 256 µg/mL | ≥ 256 µg/mL | ≥ 256 µg/mL | 4 µg/mL | 8 µg/mL | 8 µg/mL | 8 µg/mL | ≥ 256 µg/mL | ≥ 256 µg/mL
